SENP1 FRET inh: blocks the human SENP1 SUMO protease catalytic domain; inhibition, % at 10 µM; AID 624204; 0.21% of 360,000 active; recombinant SENP1 catalytic domain, CyPet-SUMO1-YPet FRET cleavage;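 active means inhibition at least 30% at 10 µM, raw YFP signal under a set limit, fluorescence ratio 0.5 to 1.5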;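 further: 0% = enzyme with DMSO and 100% = no enzyme wells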
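Test system: human SENP1 catalytic domain; medium: Tris pH 8 buffer plus EDTA, NaCl, BME, BSA, NP40, catalase; incubation: 50 min reaction at room temperature; technique: FRET, CFP and YFP emission; controls: no-enzyme low control and enzyme-plus-DMSO high control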
NadD block: NadD (S. aureus) enzyme inhibition. purified NadD enzyme, colorimetric absorbance read-out. inhibition, % at 20 µM. 0.78% of 360,000 active. AID 602399; in the data active means inhibition above about 26%
ATG4B inh: inhibitors of human ATG4B cysteine protease | Q9Y4P1 | inhibition, % at 8.33 µM | 0.51% of 340,000 active | ATG4B cleavage of LC3-PLA2, NBD-HPC fluorescence, 1 h; in the data active means inhibition above about 40%
GRIN3A LBD mod: modulators (binders) of human NR3A ligand-binding domain; NR3A LBD differential scanning fluorimetry, Tm shift; 0% = protein alone, 100% = glycine-bound protein; 2.5% of 340,000 active; Tm shift relative to glycine control, % at 25 µM; AID 1259313;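 active means melting temperature shift of at least 10% of the positive control shift, at one fixed dose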
UCH37 DUB inh: inhibitors of human deubiquitinating enzyme UCH37. purified proteasome/UCH37, Ub-AMC cleavage fluorescence. inhibition, % (test concentration not listed). 0.33% of 330,000 active. AID 588478;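 active means mean inhibition over replicate wells above about 20%, limit read from the data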;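 further: 0% = compound-free wells with enzyme and 100% = wells lacking proteasome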
Target sequence (Q9Y5K5 whole entry, looked up): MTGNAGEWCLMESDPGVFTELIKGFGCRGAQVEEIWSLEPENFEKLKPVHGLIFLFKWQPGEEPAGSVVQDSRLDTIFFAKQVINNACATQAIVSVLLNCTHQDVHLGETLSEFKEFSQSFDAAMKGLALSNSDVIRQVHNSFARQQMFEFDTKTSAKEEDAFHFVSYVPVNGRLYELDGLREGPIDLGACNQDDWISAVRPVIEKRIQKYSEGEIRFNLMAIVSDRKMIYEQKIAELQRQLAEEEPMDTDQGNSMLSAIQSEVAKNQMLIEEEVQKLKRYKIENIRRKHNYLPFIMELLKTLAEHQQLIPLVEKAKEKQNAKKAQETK
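Material: human UCH37 enzyme supplied as purified proteasome complex. Measure: % inhibition of Ub-AMC cleavage fluorescence. Medium: pH 7.4 Tris-HCl (50 mM) with ovalbumin, ATP-MgCl2, DTT. Times: 30 min preincubation with enzyme, 25 min cleavage at room temperature. Detection: AMC fluorescence intensity at 355/460 nm.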
ATG4B confirm: ATG4B (human) inhibition, single-dose confirmed. 92% of 320 active. inhibition, % at 8.33 µM. shares compounds with ATG4B inh. ATG4B protease fluorescent substrate cleavage assay; in the data active means inhibition above about 39%
PLA2 ctr: counter-screen for ATG4B inhibitors: human phospholipase A2; shares compounds with ATG4B inh; purified PLA2, NBD-C6-HPC fluorescence, 45 min; inhibition, % at 8.33 µM; 66% of 1,600 active; AID 588402; in the data active means inhibition above about 50%
Target sequence (P04054 whole entry, looked up): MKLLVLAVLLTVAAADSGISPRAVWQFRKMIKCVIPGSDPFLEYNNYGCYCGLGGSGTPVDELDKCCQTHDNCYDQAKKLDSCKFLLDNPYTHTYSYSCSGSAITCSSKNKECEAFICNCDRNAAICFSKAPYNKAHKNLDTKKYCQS
Active calls of the source: *; nt = not tested or not shown. Shown are actives, neighbours in structure and some others; about 3.6% of the full set was active somewhere.

SMILES	SENP1 FRET inh	NadD block	ATG4B inh	GRIN3A LBD mod	UCH37 DUB inh	PLA2 ctr	others
C#CCOc1c(Br)cc(C=NNC(=O)CN2CCOCC2)cc1OCC	nt	nt	nt	nt	1	nt
Cc1ccc(NC(=O)Nc2ccc3c(c2)CCC3)cc1C	-1	4	-4	-7	2	nt
CNC(=O)N(O)C1N(N=Cc2cccs2)C(=S)SC1(C)C (configuration not stated)	nt	nt	nt	nt	13	nt
COc1ccc(/C=C/c2onc(C)c2S(=O)(=O)N2CCC(C(=O)N3CCCCCC3)CC2)cc1	0	2	40*	-12	-11	65*
Cc1ccc(N2C(=O)c3ccccc3C2=O)cc1	1	1	5	0	-1	nt
Cc1ccc(O)c(-c2cc(-c3ccccc3[N+](=O)[O-])[nH]n2)c1	-2	-3	73*	-6	7	67*
CSc1nc(N)nc(SCC(=O)Nc2cccc(F)c2)c1C#N	0	-1	-3	26*	1	nt
O=C(Nc1ccc(NC(=O)c2ccco2)nc1)c1ccco1	3	-1	-8	-5	4	nt
CC(/C=C1\SC(=S)N(NS(=O)(=O)c2ccc(C)cc2)C1=O)=C\c1ccccc1	7	16	62*	-6	8	72*
O=C(O)CN1C(=O)/C(=C\c2cc(Br)ccc2OCc2ccc(Cl)cc2)SC1=S	4	6	52*	4	23*	30	ATG4B confirm=53*
Cc1noc(C)c1CSc1nc2ccccc2c(=O)n1-c1ccc(F)cc1F	2	-2	59*	0	5	67*
COCCNC(=O)c1cc2nc3c(c(C(F)(F)F)n2n1)CCc1ccccc1-3	-31	3	-1	-2	-7	nt
O=C1/C(=C/c2c[nH]c3ccccc23)CCC/C1=C\c1c[nH]c2ccccc12	-28	20	75*	10	6	75*
CC(=NNC(=O)C1CC1)c1ccc(C)cc1C	nt	nt	nt	nt	6	nt
Cc1ccc(Nc2ccc(C(N)=O)cc2[N+](=O)[O-])cc1C	-124	-6	65*	-1	26*	65*
Cc1cc(-c2ccccc2)nc(N/N=C/c2ccc(O)cc2O)n1	3	5	-26	11*	nt	nt
O=C(Nc1ccc([N+](=O)[O-])cc1)C(=O)Nc1cccc(C(=O)O)c1	1	-1	5	0	nt	nt
COc1ccc2[nH]c(O)c(N=NC(=O)c3ccc(NS(=O)(=O)c4cccs4)cc3)c2c1	3	27	-10	2	7	nt
COc1ccc(NS(=O)(=O)c2cc(N=Nc3c(O)[nH]c(=O)[nH]c3=O)ccc2OC)cc1Br	8	17	nt	nt	nt	nt
O=C(NN=Cc1sc(N2CCOCC2)nc1-c1ccccc1)c1cccc(S(=O)(=O)N2CCCC2)c1	nt	nt	nt	nt	-3	nt
CC(C)N(C(=O)CSc1ccc(S(=O)(=O)N2CCCCC2)cn1)c1ccccc1	-1	-5	-31	1	2	nt
Cc1ccc(C)c(N2CCN(C(=O)CCCn3c(=S)[nH]c4cc5c(cc4c3=O)OCO5)CC2)c1	-1	29	52*	0	3	62*
Cc1ccc(C(C)C)c(OCC(=O)NN=Cc2cccn2C)c1	nt	nt	nt	nt	4	nt
NC(=O)c1ccc(N2CCCCCC2)c([N+](=O)[O-])c1	-1	2	68*	-1	4	70*
Cc1ccc(C(=O)NNC(=S)Nc2cccc(Cl)c2Cl)cc1[N+](=O)[O-]	0	4	48*	18*	-2	34	ATG4B confirm=78*
SMILES	SENP1 FRET inh	NadD block	ATG4B inh	GRIN3A LBD mod	UCH37 DUB inh	PLA2 ctr	others
COc1cc(-c2nc(-c3ccc(NC(=O)c4ccc5c(c4)OCO5)cc3)no2)cc(OC)c1OC	-15	-8	-16	-4	-11	nt
CCCCNC(=O)c1sc(=S)n2c1[nH]c(=O)c1ccccc12	-1	3	45*	-3	6	18
CCOC(=O)c1c(NC(=O)C(C)Sc2nnc(C)c(=O)[nH]2)sc2c1CCCC2 (configuration not stated)	0	8	62*	-4	3	65*
NC(=O)NN=Cc1c(O)ccc2oc3c(c12)CCCC3	nt	nt	nt	nt	3	nt
COc1ccc(Cl)cc1C(=O)NC(=S)Nc1cc(-c2nc3ccccc3[nH]2)ccc1C	-2	34*	66*	18*	0	79*
COc1ccc(/C=C2\CCC/C(=C\C=NN(C)C)C2=O)cc1	nt	nt	nt	nt	12	nt
O=C(Nc1ccccc1-c1ccccc1)c1ccc(Cl)c([N+](=O)[O-])c1	-2	-1	41*	-8	5	36
Cc1n[nH]c(=S)n1N=Cc1ccc(OCc2ccc(Cl)cc2Cl)cc1	nt	nt	nt	nt	0	nt
S=C(Nc1cccc(Cl)c1)Nc1ccccc1Oc1ccccc1	-1	-5	86*	10	3	88*
Clc1ccc2c(N/N=C/c3ccccc3Br)ccnc2c1	-4	15	48*	4	nt	27	ATG4B confirm=56*
CC(C)(C)c1ccc(C(=O)C2CCCN(C(=O)c3ccccn3)C2)cc1 (configuration not stated)	1	3	43*	0	4	43	ATG4B confirm=81*
COc1ccc(C(=O)Nc2ccc(NC(=O)c3cccc(F)c3)cn2)cc1	1	1	1	2	-64	nt
Cc1ccc(NC(=O)c2ccc(-n3cccn3)c([N+](=O)[O-])c2)cc1C	-2	-2	-8	13*	0	nt
Cc1ccc(C(=O)NC(=S)Nc2ccccc2C(F)(F)F)cc1C	2	-8	45*	-9	1	47	ATG4B confirm=62*
Cc1ccc(NC(=S)NCc2ccccc2)cc1[N+](=O)[O-]	1	-4	54*	-11	4	63*
COc1ccc(C2=CC3=C(Br)C(=O)C(C)(OC(=O)c4cccs4)C(=O)C3=CO2)cc1 (configuration not stated)	-39	27	83*	-21	2	90*
Oc1ccccc1-c1cc(-c2ccccc2Cl)[nH]n1	3	-4	56*	9	6	68*
CC(=NNC(=O)c1c(Cl)cnn1C)c1cccc(NC(=O)c2ccc(C)cc2)c1	nt	nt	nt	nt	2	nt
O=[N+]([O-])c1ccccc1NC(=S)NN=Cc1ccc(O)c(O)c1	nt	nt	nt	nt	8	nt
CCCCCn1c(=O)c(C(=O)OCC)c(O)c2ccccc21	0	-4	-2	-1	2	nt
Cc1ccc(O)c(-c2cc(-c3ccccc3C)[nH]n2)c1	4	-4	55*	4	nt	62*
